These results are taken from ChEMBL document CHEMBL1649374 (Eur J Med Chem, 2011).

The nature of data set [1]: Oral bioavailability in Beagle dog at 20 mg/kg. It counts as ADME, organism-based, Canis lupus familiaris. The note with it: in vivo.
Data set [2] can be described thus: Mean residence time in Sprague-Dawley rat at 10 mg/kg, iv. It counts as ADME, organism-based. Details: dose 10 mg/kg, route intravenous. As to conditions: in vivo.
Data set [3] can be described thus: Plasma clearance in Sprague-Dawley rat at 10 mg/kg, iv. Details: dose 10 mg/kg, route intravenous. It counts as ADME, organism-based.
Data set [4] in a line: Tmax in Sprague-Dawley rat at 10 mg/kg, iv. It counts as ADME, organism-based. As to conditions: in vivo. Details: dose 10 mg/kg, route intravenous.
For the next data set, the target named is Dipeptidyl peptidase 4 (Homo sapiens, UniProt P27487). In words: Inhibition of DPP4 after 20 mins by fluorescence assay.
In the next data set the test system is Rattus norvegicus. In words: AUC (0 to t) in Sprague-Dawley rat at 20 mg/kg, po. It counts as ADME, organism-based, Plasma. Details: dose 20 mg/kg, route oral. The note with it: in vivo.
Data set [5] concerns Mus musculus. Put plainly: Antidiabetic activity in ICR mouse assessed as reduction of serum DPP4 activity at 3 mg/kg, po. It counts as functional, organism-based. More on the design: dose 3 mg/kg. The procedure, abridged: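 Compound was given orally at 3 mg/kg, or vehicle, with n = 5 per group. Serum was mixed with 80 mM MgCl2 for 5 min at room temperature, then 0.1 mM Gly-Pro-AMC and buffer were added. Fluorescence (ex 380 nm, em 460 nm) was read every 3 min over 18 min, and serum DPP-IV specific activity was calculated from these reads.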

A short description of data set [6]: Half life in Sprague-Dawley rat at 20 mg/kg, po. It counts as ADME, organism-based. Details: dose 20 mg/kg, route oral. As to conditions: in vivo.
Data set [7] in a line: Tmax in Beagle dog at 20 mg/kg, po. It counts as ADME, organism-based, Canis lupus familiaris. Details: dose 20 mg/kg, route oral. As to conditions: in vivo.
The nature of data set [8]: Plasma clearance in Beagle dog at 10 mg/kg, iv. It counts as ADME, organism-based, Canis lupus familiaris. More on the design: dose 10 mg/kg, route intravenous.
Data set [9] is described as follows: Cmax in Beagle dog at 10 mg/kg, iv. It counts as ADME, organism-based, Canis lupus familiaris. More on the design: dose 10 mg/kg, route intravenous. As to conditions: in vivo.
Data set [10] can be described thus: AUC (0 to t) in Beagle dog at 20 mg/kg, po. Details: dose 20 mg/kg, route oral. It counts as ADME, organism-based, Canis lupus familiaris. As to conditions: plasma.
Data set [11] in a line: Half life in Beagle dog at 10 mg/kg, iv. More on the design: dose 10 mg/kg, route intravenous. It counts as ADME, organism-based, Canis lupus familiaris. The note with it: in vivo.
The nature of data set [12]: Mean residence time in Beagle dog at 20 mg/kg, po. As to conditions: in vivo. More on the design: dose 20 mg/kg, route oral. It counts as ADME, organism-based, Canis lupus familiaris.
The nature of data set [13]: Plasma clearance in Beagle dog at 20 mg/kg, po. It counts as ADME, organism-based, Canis lupus familiaris. Details: dose 20 mg/kg, route oral.
In data set [14] the test system is Mus musculus. Put plainly: Antidiabetic activity in C57BL/6J mouse high-fat diet model assessed as reduction in glucose AUC (0 to 120) at 3 mg/kg, po pretreated 30 mins before glucose challenge measured by oral glucose tolerance test. It counts as functional, organism-based. More on the design: dose 3 mg/kg.
Data set [15] is described as follows: Mean residence time in Sprague-Dawley rat at 20 mg/kg, po. It counts as ADME, organism-based. More on the design: dose 20 mg/kg, route oral. The note with it: in vivo.
The nature of data set [16]: Oral bioavailability in Sprague-Dawley rat at 20 mg/kg. It counts as ADME, organism-based. As to conditions: in vivo.
Data set [17] is described as follows: Cmax in Beagle dog at 20 mg/kg, po. It counts as ADME, organism-based, Canis lupus familiaris. More on the design: dose 20 mg/kg, route oral. As to conditions: in vivo.
Data set [18] in a line: Tmax in Sprague-Dawley rat at 20 mg/kg, po. It counts as ADME, organism-based. More on the design: dose 20 mg/kg, route oral. The note with it: in vivo.
Data set [19] in a line: Tmax in Beagle dog at 10 mg/kg, iv. It counts as ADME, organism-based, Canis lupus familiaris. Details: dose 10 mg/kg, route intravenous. The note with it: in vivo.
Data set [20] can be described thus: Half life in Beagle dog at 20 mg/kg, po. As to conditions: in vivo. It counts as ADME, organism-based, Canis lupus familiaris. Details: dose 20 mg/kg, route oral.
Data set [21] can be described thus: AUC (0 to t) in Beagle dog at 10 mg/kg, iv. It counts as ADME, organism-based, Canis lupus familiaris. The note with it: plasma. More on the design: dose 10 mg/kg, route intravenous.
Data set [22] is described as follows: Half life in Sprague-Dawley rat at 10 mg/kg, iv. It counts as ADME, organism-based. More on the design: dose 10 mg/kg, route intravenous. The note with it: in vivo.
In data set [23] the target is Voltage-gated inwardly rectifying potassium channel KCNH2 (Homo sapiens, UniProt Q12809). Put plainly: Inhibition of human ERG expressed in HEK293 cells after 3 hrs by nonradioactive rubidium efflux assay. As to conditions: hek293, 3 h. It counts as cell-based.
The target of a further data set is Dipeptidyl peptidase 8 (Homo sapiens, UniProt Q6V1X1). Put plainly: Inhibition of DPP8 after 20 mins by fluorescence assay. The method in brief: (§1)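 Enzyme and inhibitor were preincubated for 10 min at room temperature in 50 mM Tris pH 7.5 with 0.1% BSA. The reaction was started with Gly-Pro-AMC and run for 20 min at room temperature. IC50 is the mean of three separate experiments, from curve fitting.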

Data set [24] can be described thus: AUC (0 to t) in Sprague-Dawley rat at 10 mg/kg, iv. It counts as ADME, organism-based. As to conditions: plasma. Details: dose 10 mg/kg, route intravenous.
The nature of data set [25]: Cmax in Sprague-Dawley rat at 20 mg/kg, po. It counts as ADME, organism-based. More on the design: dose 20 mg/kg, route oral. As to conditions: in vivo.
The target in a further data set is Dipeptidyl peptidase 9 (Homo sapiens, UniProt Q86TI2). Put plainly: Inhibition of DPP9 after 20 mins by fluorescence assay. The procedure, abridged:
as §1

Data set [26] is described as follows: Mean residence time in Beagle dog at 10 mg/kg, iv. It counts as ADME, organism-based, Canis lupus familiaris. More on the design: dose 10 mg/kg, route intravenous. As to conditions: in vivo.
Data set [27] can be described thus: Cmax in Sprague-Dawley rat at 10 mg/kg, iv. The note with it: in vivo. It counts as ADME, organism-based. More on the design: dose 10 mg/kg, route intravenous.

Calls of active or inactive are those of the source. The rule behind the calls is not given here.

Sequence of Dipeptidyl peptidase 8 (Q6V1X1 whole entry): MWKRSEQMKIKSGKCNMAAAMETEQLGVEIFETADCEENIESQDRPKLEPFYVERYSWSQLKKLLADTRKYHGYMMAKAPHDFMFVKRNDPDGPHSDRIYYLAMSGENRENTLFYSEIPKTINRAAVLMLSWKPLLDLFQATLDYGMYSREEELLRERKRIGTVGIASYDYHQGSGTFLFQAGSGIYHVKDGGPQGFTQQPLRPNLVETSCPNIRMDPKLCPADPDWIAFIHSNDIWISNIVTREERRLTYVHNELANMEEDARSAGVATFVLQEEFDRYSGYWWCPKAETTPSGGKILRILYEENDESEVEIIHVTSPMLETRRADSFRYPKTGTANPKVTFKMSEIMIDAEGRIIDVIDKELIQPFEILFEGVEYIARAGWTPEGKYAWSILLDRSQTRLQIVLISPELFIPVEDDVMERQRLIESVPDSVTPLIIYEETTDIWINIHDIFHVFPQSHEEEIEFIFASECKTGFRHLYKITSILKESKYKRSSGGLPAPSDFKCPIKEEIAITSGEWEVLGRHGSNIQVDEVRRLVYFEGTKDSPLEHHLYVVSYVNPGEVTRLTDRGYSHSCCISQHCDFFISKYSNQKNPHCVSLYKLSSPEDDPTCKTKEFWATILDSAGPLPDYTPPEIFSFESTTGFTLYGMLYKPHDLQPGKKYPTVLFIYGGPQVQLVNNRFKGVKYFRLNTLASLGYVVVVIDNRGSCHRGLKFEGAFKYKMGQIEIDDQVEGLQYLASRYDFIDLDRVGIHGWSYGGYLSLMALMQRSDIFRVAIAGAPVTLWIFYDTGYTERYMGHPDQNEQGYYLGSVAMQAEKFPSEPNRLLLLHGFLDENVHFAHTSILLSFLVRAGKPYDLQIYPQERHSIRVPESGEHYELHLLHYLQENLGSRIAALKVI
Sequence of Dipeptidyl peptidase 4 (P27487 whole entry): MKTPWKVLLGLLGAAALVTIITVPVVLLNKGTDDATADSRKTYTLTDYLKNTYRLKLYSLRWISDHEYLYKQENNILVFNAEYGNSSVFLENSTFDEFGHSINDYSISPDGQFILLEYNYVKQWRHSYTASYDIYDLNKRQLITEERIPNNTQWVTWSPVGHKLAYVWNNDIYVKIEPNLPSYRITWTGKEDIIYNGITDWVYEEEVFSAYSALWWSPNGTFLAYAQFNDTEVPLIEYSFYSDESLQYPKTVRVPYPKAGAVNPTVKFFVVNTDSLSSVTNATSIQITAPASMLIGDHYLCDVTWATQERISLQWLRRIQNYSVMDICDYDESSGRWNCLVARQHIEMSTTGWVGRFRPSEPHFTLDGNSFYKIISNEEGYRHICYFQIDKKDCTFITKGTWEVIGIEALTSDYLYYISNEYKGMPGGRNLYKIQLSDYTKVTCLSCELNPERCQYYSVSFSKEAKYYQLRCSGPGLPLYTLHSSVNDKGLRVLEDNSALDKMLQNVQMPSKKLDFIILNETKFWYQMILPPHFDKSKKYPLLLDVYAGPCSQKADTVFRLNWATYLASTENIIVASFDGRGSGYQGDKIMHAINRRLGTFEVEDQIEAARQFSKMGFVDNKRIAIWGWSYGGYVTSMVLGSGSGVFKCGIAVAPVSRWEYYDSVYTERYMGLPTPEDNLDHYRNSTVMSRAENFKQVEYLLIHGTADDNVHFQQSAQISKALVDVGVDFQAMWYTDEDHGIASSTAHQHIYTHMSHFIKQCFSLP
Sequence of Voltage-gated inwardly rectifying potassium channel KCNH2 (Q12809 whole entry): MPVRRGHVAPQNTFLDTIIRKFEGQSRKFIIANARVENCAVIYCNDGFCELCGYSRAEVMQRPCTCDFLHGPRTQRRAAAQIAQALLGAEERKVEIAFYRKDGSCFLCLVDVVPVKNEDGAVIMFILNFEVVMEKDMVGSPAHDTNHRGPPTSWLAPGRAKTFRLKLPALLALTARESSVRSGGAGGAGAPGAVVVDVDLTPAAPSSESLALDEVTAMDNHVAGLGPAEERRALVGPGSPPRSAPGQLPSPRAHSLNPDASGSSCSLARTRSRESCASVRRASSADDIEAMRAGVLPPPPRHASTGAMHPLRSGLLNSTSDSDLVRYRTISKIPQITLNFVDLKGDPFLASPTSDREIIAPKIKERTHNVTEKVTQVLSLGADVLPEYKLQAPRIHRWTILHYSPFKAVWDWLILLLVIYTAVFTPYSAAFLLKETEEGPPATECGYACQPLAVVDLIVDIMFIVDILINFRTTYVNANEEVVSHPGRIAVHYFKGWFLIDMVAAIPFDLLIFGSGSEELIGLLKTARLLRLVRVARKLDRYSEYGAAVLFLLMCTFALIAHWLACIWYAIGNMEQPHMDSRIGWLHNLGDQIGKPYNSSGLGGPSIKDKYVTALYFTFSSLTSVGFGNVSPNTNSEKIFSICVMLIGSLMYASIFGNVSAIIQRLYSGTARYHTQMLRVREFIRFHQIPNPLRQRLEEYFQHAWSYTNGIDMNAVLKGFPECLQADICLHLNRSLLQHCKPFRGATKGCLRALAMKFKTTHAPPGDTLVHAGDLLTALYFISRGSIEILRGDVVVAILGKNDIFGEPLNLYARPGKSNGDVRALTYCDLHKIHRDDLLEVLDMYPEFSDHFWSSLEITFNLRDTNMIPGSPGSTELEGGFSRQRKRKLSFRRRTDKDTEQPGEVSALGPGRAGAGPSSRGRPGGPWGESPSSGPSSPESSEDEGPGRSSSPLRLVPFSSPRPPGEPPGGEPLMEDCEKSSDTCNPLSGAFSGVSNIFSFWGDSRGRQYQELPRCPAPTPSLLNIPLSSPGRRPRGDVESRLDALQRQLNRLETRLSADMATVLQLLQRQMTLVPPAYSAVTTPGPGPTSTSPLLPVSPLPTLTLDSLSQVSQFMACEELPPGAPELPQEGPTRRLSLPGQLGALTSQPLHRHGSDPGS
Sequence of Dipeptidyl peptidase 9 (Q86TI2 whole entry): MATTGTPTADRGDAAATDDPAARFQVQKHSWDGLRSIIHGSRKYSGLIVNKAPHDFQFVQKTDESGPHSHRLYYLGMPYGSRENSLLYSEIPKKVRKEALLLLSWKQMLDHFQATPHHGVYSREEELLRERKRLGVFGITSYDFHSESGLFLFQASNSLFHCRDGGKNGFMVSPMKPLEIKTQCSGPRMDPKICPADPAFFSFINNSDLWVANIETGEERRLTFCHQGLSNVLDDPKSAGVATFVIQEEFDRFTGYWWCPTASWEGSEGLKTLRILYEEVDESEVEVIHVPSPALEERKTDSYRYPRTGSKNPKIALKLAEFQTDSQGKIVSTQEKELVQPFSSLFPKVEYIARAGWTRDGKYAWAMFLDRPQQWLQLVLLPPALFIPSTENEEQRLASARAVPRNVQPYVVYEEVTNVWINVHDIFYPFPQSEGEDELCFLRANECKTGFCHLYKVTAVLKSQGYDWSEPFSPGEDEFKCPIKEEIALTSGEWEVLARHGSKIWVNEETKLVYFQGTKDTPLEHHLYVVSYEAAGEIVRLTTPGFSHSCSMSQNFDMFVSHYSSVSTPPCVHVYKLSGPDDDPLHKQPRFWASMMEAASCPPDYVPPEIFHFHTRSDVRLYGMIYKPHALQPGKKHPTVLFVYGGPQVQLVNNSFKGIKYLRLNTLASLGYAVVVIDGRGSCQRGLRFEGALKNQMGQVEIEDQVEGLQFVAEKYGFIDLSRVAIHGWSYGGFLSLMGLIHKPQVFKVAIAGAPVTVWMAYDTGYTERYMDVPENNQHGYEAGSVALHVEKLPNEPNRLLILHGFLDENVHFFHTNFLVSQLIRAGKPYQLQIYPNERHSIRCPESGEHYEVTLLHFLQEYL

As to `N#Cc1ccccc1Cn1c(N2CCC[C@@H](N)C2)nc2ccsc2c1=O`, the bioavailability was 42.3% in [1] and 23.7% in data set [16]. The mean residence time MRT in data set [2] came out at 2.7 h; in [12], 9 h; in [15] it was 6.7 h; in data set [26] it was 6 h. For the same molecule, the clearance in data set [3] is 116 mL/min/kg; in [8], 22.2 mL/min/kg. Besides, the Tmax in data set [4] was found to be 2.4 min; in data set [7], 0.91 h; in data set [18], 0.59 h; in [19], 6 min. Besides, the IC50 against Dipeptidyl peptidase 4 was 0.00033 µM; at Dipeptidyl peptidase 8, > 25 µM; against Dipeptidyl peptidase 9, > 25 µM. The AUC in the data set on Rattus norvegicus was determined as 690 ng·h/mL. In addition, the outcome in the data set on Mus musculus [5] and in the data set on Mus musculus [14] was Active. The half-life in [6] was 7 h; in [11], 10.1 h; in [20] it was 11.3 h; in [22] it was 5.9 h. Besides, the peak concentration (Cmax) in data set [9] was 5750 ng/mL; in data set [17], 2070 ng/mL; in [25], 170 ng/mL; in data set [27], 1230 ng/mL. In addition, the results for the AUC(0-t) in data set [10], in data set [21] and in data set [24] were 11200 ng·h/mL, 13300 ng·h/mL and 1480 ng·h/mL, respectively. Further, the apparent clearance (CL/F) in data set [13] is 11.5 mL/min/kg. For the same molecule, the Activity in [23] is 517.4 µM.
Turning to `N#Cc1ccccc1Cn1c(N2CCC[C@@H](N)C2)nc2scc(C(F)(F)F)c2c1=O`, the 50% inhibitory concentration (IC50) is 0.0888 µM against Dipeptidyl peptidase 4, > 25 µM on Dipeptidyl peptidase 8 and > 25 µM against Dipeptidyl peptidase 9.
Consider `Cc1csc2nc(N3CCC[C@@H](N)C3)n(Cc3ccccc3C#N)c(=O)c12`, for which the figures for the half-inhibitory concentration (IC50) on Dipeptidyl peptidase 4, against Dipeptidyl peptidase 8 and against Dipeptidyl peptidase 9 were 0.00132 µM, > 25 µM and > 25 µM, respectively. For the same molecule, the Activity in data set [23] was 376.3 µM.
In the case of `Cc1csc2c(=O)n(Cc3ccccc3C#N)c(N3CCC[C@@H](N)C3)nc12`, the half-maximal inhibitory concentration (IC50) was 0.00172 µM at Dipeptidyl peptidase 4, > 25 µM at Dipeptidyl peptidase 8 and > 25 µM on Dipeptidyl peptidase 9. In data set [23], the Activity was 203.5 µM.
As to `N#Cc1ccccc1Cn1c(N2CCC[C@@H](N)C2)nc2sccc2c1=O`, the half-maximal inhibitory concentration (IC50) is 0.00087 µM against Dipeptidyl peptidase 4, > 25 µM against Dipeptidyl peptidase 8 and > 25 µM against Dipeptidyl peptidase 9. Also, the Activity in data set [23] came out at 484.6 µM.
